Assay results published in ChEMBL document CHEMBL3627626, “6-Substituted Pyrrolo[2,3-d]pyrimidine Thienoyl Regioisomers as Targeted Antifolates for Folate Receptor α and the Proton-Coupled Folate Transporter in Human Tumors” (J Med Chem, 2015).
The source made the active and inactive calls. No cut-off for these calls is given here.

Legend:
[1] = molecular target: T1, Trifunctional purine biosynthetic protein adenosine-3 (Homo sapiens) (UniProt P22102); assay: Inhibition of GARFTase in human KB cells expressing FRalpha/PCFT/RFC assessed as cell growth inhibition after 96 hrs by CellTiter-Blue assay in presence of AICA; assay type: cell-based
T1 sequence (whole entry): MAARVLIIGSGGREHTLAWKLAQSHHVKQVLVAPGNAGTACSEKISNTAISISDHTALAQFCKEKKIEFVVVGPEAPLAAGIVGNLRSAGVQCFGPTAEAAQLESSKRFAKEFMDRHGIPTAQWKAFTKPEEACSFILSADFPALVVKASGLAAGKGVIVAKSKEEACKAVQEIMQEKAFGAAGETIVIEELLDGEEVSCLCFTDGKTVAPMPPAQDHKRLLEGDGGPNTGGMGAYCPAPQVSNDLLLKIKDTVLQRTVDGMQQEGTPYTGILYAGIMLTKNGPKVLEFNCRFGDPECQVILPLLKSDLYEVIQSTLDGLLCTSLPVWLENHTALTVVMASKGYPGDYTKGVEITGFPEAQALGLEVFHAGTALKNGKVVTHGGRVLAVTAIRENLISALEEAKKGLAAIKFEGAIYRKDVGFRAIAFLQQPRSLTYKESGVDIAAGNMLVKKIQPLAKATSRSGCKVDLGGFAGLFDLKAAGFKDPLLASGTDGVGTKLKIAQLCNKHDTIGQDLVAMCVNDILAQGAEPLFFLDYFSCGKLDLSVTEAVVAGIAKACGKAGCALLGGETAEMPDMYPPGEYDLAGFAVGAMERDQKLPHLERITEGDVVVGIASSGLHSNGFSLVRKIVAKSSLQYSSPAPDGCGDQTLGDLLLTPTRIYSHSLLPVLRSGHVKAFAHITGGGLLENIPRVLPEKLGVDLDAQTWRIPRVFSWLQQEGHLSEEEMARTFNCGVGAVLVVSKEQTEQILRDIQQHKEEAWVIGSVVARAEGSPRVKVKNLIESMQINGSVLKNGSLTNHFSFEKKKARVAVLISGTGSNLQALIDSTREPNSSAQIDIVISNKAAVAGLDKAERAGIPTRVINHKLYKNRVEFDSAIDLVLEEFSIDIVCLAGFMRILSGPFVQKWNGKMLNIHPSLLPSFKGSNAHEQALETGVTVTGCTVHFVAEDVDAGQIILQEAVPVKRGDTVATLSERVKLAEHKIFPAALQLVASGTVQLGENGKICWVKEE

[2] = molecular target: T2, Proton-coupled folate transporter (Homo sapiens) (UniProt Q96NT5); assay: Binding affinity to human PCFT expressed in Chinese hamster R2/PCFT4 cells assessed as increase in intracellular drug transport at 0.5 uM at 37 degC at pH 5.5 measured over 5 mins in presence of AGF94; assay type: cell-based
T2 sequence (whole entry): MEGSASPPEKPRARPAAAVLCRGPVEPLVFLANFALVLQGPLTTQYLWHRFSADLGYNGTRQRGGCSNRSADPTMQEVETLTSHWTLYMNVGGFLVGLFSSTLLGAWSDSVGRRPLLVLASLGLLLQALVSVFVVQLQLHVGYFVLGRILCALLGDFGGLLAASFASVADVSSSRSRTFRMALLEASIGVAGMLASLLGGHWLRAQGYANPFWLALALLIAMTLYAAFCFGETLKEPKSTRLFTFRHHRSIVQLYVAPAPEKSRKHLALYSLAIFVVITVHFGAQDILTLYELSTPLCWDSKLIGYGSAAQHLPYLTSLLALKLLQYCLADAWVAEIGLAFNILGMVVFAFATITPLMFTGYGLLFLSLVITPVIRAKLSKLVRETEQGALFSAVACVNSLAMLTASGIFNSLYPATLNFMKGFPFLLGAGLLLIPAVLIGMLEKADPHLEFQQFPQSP

SK-OV-3 = assay: Antitumor activity against human SKOV3 cells expressing RFC/PCFT/FRalpha xenografted in folate-deficient diet fed NCR SCID mouse assessed as delay in tumor growth at 16 mg/kg, iv administered every 4 days on day 3, 7, 11 measured twice per week; assay type: functional, organism-based
Method in brief: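 Ten-week-old female NCR SCID mice, fed a folate-deficient or standard folate-replete diet, were implanted subcutaneously and bilaterally with SKOV3 tumour fragments. Randomised at 5 mice/group. Dosed intravenously, 0.2 mL per injection, in 5% ethanol/1% Tween-80/0.5% NaHCO3 in water at pH 6.5, on days 3, 7 and 11. Tumours measured twice weekly and mice weighed daily. T/C taken on day 21; growth delay and log cell kill also reported.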

PC43-10 = assay: Selectivity ratio of IC50 for human RFC expressed in Chinese hamster PC43-10 cells assessed as cell growth inhibition to IC50 for human PCFT expressed in Chinese hamster R2/PCFT4 cells assessed as cell growth inhibition; assay type: cell-based
[3] = molecular target: T3, Trifunctional purine biosynthetic protein adenosine-3 (Homo sapiens, UniProt P22102); assay: Inhibition of GARFTase in human KB cells expressing FRalpha/PCFT/RFC assessed as incorporation of [14C(U)]-glycine into [14C]-formyl GAR preincubated for 1 hr followed by azaserine, L-glutamine, 14C(U)]-glycine addition measured after 16 hrs; assay type: cell-based
T3 sequence (P22102 whole entry): T1 sequence (whole entry)
Method in brief: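 In situ assay in KB cells. Cells were exposed to a range of drug concentrations with [14C]glycine for 16 h under proliferation-assay conditions, with azaserine present. Radiolabelled metabolites were extracted and separated on anion exchange columns, and [14C]formyl GAR quantified. Mean ±SE of three experiments.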

Nc1nc2[nH]c(CCCc3cc(C(=O)N[C@@H](CCC(=O)O)C(=O)O)cs3)cc2c(=O)[nH]1
inhibition [1]: inactive
Activity [2]: inactive
Activity (SK-OV-3): Active
Ratio IC50 (PC43-10): 29
IC50 [3]: 2.6 nM
